The source of these data is ChEMBL document CHEMBL3352724, “Phenolic Glycosides from the Twigs of Salix glandulosa” (J Nat Prod, 2014).

Structures are written as SMILES. Where only a bound is given, the exact number is not on record here.

In one data set the test system is A549. As to the kind of experiment: Cytotoxicity against human A549 cells by sulforhodamine B bioassay. Type of data set: functional, cell-based. In a few lines: (§1)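 Sulforhodamine B assay on cultured human tumor cell lines A549, SK-OV-3, A498 and HCT15. Run at the Korea Research Institute of Chemical Technology.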
A short description of data set [1]: Cytotoxicity against human SKOV3 cells by sulforhodamine B bioassay. Format: functional, cell-based. Conditions: SK-OV-3. The essentials:
as §1

Data set [2] in a line: Cytotoxicity against human HCT15 cells by sulforhodamine B bioassay. Type of data set: functional, cell-based. The following applies: HCT-15. The essentials:
as §1

The nature of data set [3]: Cytotoxicity against mouse BV2 cells by MTT assay. More on the design: concentration or dose not given beside the values. The following applies: bv-2.
Data set [4] is described as follows: Antineuroinflammatory activity against mouse BV2 cells assessed as inhibition of LPS-induced NO production treated with compound 30 mins and challenged with LPS for 24 hrs. The following applies: BV-2.
A further data set concerns SK-MEL-2. As to the kind of experiment: Cytotoxicity against human SK-MEL-2 cells by sulforhodamine B bioassay. Format: functional, cell-based.

As for `O=C(/C=C/c1ccc(O)cc1)O[C@H]1[C@H](O[C@@H]2CCCC[C@H]2O)O[C@H](CO)[C@@H](O)[C@@H]1O`, the IC50 in the data set with A549 was over 10 µM; in data set [1], over 10 µM; in data set [2] it was over 10 µM; in data set [4], 20.5 µM. In data set [3], this compound yielded an Activity of 107.2%.
For the compound `O=C(/C=C\c1ccc(O)cc1)O[C@H]1[C@H](O[C@@H]2CCCC[C@H]2O)O[C@H](CO)[C@@H](O)[C@@H]1O`, the IC50 in the data set on A549 is over 10 µM; in data set [1], over 10 µM; in data set [2], over 10 µM; in data set [4] it was 6.6 µM. Further, the Activity in data set [3] is reported as 102.5%.
Turning to `O=C(/C=C/c1ccc(O)cc1)OC[C@H]1O[C@@H](O[C@@H]2CCCC[C@H]2O)[C@H](O)[C@@H](O)[C@@H]1O`, the IC50 in the data set on A549 was over 10 µM; in data set [1], over 10 µM; in data set [2], over 10 µM; in data set [4] it was 14.8 µM. This compound came in with an Activity in data set [3] of 100.7%.
Consider `O=C(/C=C\c1ccc(O)cc1)OC[C@H]1O[C@@H](O[C@@H]2CCCC[C@H]2O)[C@H](O)[C@@H](O)[C@@H]1O`, for which the IC50 (in the data set with A549; in data set [1]; in data set [2]) was over 10 µM in each case.
Turning to `O=C(OC[C@H]1O[C@@H](O[C@@H]2CCCC[C@H]2O)[C@H](O)[C@@H](O)[C@@H]1O)c1ccc(O)cc1`, the IC50 (with A549; in data set [1]; in data set [2]) was over 10 µM throughout.
`O=C(/C=C/c1ccc(O)cc1)O[C@H]1[C@H](O[C@H]2CCCC[C@@H]2O)O[C@H](CO)[C@@H](O)[C@@H]1O`: the IC50 with A549 was over 10 µM; in data set [1], over 10 µM; in data set [2], over 10 µM; in data set [4], 15.5 µM. For the same compound, the Activity in data set [3] worked out at 93.6%.
In the case of `O=C(/C=C\c1ccc(O)cc1)O[C@@H]1[C@H](O[C@H]2CCCC[C@@H]2O)O[C@H](CO)[C@@H](O)[C@H]1O`, the IC50 with A549 was over 10 µM; in data set [1], over 10 µM; in data set [2] it was over 10 µM; in data set [4] it was 18.1 µM. This compound returned an Activity in data set [3] of 96.2%.
Regarding `O=C(/C=C\c1ccc(O)cc1)O[C@@H]1[C@H](O[C@@H]2CCCC[C@@H]2O)O[C@H](CO)[C@@H](O)[C@H]1O`, the IC50 (in the data set with A549; in data set [1]; in data set [2]) was over 10 µM throughout.
Turning to `O=C(/C=C/c1ccc(O)cc1)O[C@H]1[C@H](O[C@H]2CCCC[C@H]2O)O[C@H](CO)[C@@H](O)[C@@H]1O`, the IC50 (in the data set on A549; in data set [1]; in data set [2]) was over 10 µM in each case.
As to `O=C(/C=C\c1ccc(O)cc1)O[C@H]1[C@H](O[C@H]2CCCC[C@H]2O)O[C@H](CO)[C@@H](O)[C@@H]1O`, the 50% inhibitory concentration (IC50) (in the data set on A549; in data set [1]; in data set [2]) was over 10 µM throughout.
`O=C(/C=C/c1ccc(O)cc1)OC[C@H]1O[C@@H](O[C@H]2CCCC[C@H]2O)[C@H](O)[C@@H](O)[C@@H]1O`: the IC50 (in the data set on A549; in data set [1]; in data set [2]) was over 10 µM each time.
`O=C(/C=C\c1ccc(O)cc1)OC[C@H]1O[C@@H](O[C@H]2CCCC[C@H]2O)[C@H](O)[C@@H](O)[C@@H]1O`: the IC50 (in the data set on A549; in data set [1]; in data set [2]) was over 10 µM in each case.
`O=C(/C=C/c1ccc(O)cc1)O[C@H]1[C@H](O[C@@H]2CCCC[C@@H]2O)O[C@H](CO)[C@@H](O)[C@@H]1O`: the IC50 (in the data set with A549; in data set [1]; in data set [2]) was over 10 µM in each case.
As to `COc1cccc2c1C(=O)c1c(O)c3c(c(O)c1C2=O)C[C@@](O)(C(=O)CO)C[C@@H]3O[C@H]1C[C@H](N)[C@H](O)[C@H](C)O1` [DOXORUBICIN], the IC50 in the data set on A549 turned out to be 0.0014 µM; in data set [1] it was 0.0217 µM; in the data set on SK-MEL-2 it was 0.0025 µM; in data set [2], 0.108 µM.
In the case of `CNC(=N)NCCC[C@H](N)C(=O)O` [TILARGININE], the Activity in data set [3] was 99.8%. Besides, in data set [4], the IC50 came out at 24.3 µM.
